Laboratory results reported in ChEMBL document CHEMBL1128499, “Bisimidazoacridones and related compounds: new antineoplastic agents with high selectivity against colon tumors” (1995).

How the values were obtained:
Assay type in all cases: functional
Details in all cases: Homo sapiens
CCRF-CEM = experiment: The concentration of compound required for 50% cell growth inhibition which was expressed in logarithmic form was measured on CCRF-CEM cell lines of Leukemia
Summary of the method: (§1)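 NCI 60-cell-line screen, sulforhodamine B assay. Cells grown in RPMI 1640 with 5% fetal bovine serum and 2 mM L-glutamine, seeded at 5000 to 40 000 cells/well, and incubated 24 h before drug. Drug exposure lasted 48 h. Cells were then TCA-fixed, stained with 0.4% (w/v) SRB in 1% acetic acid, and the stain solubilized in 10 mM Tris base for absorbance reading. GI50 taken from dose-response curves.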

COLO 205 = experiment: The concentration of compound required for 50% cell growth inhibition which was expressed in logarithmic form was measured on COLO 205 cell lines of colon cancer; summary of the method: as §1
HCT-15 = experiment: The concentration of compound required for 50% cell growth inhibition which was expressed in logarithmic form was measured on HCT-15 cell lines of colon cancer; summary of the method: as §1
HCT-116 = experiment: The concentration of compound required for 50% cell growth inhibition which was expressed in logarithmic form was measured on […] cell lines of colon cancer; summary of the method: as §1
HCC 2998 = experiment: The concentration of compound required for 50% cell growth inhibition which was expressed in logarithmic form was measured on HCC2998 cell lines of colon cancer; summary of the method: as §1
HT-29 = experiment: The concentration of compound required for 50% cell growth inhibition which was expressed in logarithmic form was measured on HT-29 cell lines of colon cancer; summary of the method: as §1
KM12 = experiment: The concentration of compound required for 50% cell growth inhibition which was expressed in logarithmic form was measured on KM12 cell lines of colon cancer; summary of the method: as §1
M14 = experiment: The concentration of compound required for 50% cell growth inhibition which was expressed in logarithmic form was measured on M14 cell lines of Melanoma; summary of the method: as §1
MOLT-4 = experiment: The concentration of compound required for 50% cell growth inhibition which was expressed in logarithmic form was measured on MOLT-4 cell lines of Leukemia; summary of the method: as §1
Malme-3M = experiment: The concentration of compound required for 50% cell growth inhibition which was expressed in logarithmic form was measured on MALME-3M cell lines of Melanoma; summary of the method: as §1
SK-MEL-2 = experiment: The concentration of compound required for 50% cell growth inhibition which was expressed in logarithmic form was measured on SK-MEL-2 cell lines of Melanoma; summary of the method: as §1
SW-620 = experiment: The concentration of compound required for 50% cell growth inhibition which was expressed in logarithmic form was measured on SW-620 cell lines of colon cancer; summary of the method: as §1
SK-MEL-5 = experiment: The concentration of compound required for 50% cell growth inhibition which was expressed in logarithmic form was measured on SK-MEL-5 cell lines of Melanoma; summary of the method: as §1
SK-MEL-28 = experiment: The concentration of compound required for 50% cell growth inhibition which was expressed in logarithmic form was measured on SK-MEL-28 cell lines of Melanoma; summary of the method: as §1
UACC-257 = experiment: The concentration of compound required for 50% cell growth inhibition which was expressed in logarithmic form was measured on UACC-257 cell lines of Melanoma; summary of the method: as §1
UACC-62 = experiment: The concentration of compound required for 50% cell growth inhibition which was expressed in logarithmic form was measured on UACC-62 cell lines of Melanoma; summary of the method: as §1
RPMI-8226 = experiment: The concentration of compound required for 50% cell growth inhibition which was expressed in logarithmic form was measured on RPMI-8226 cell lines of Leukemia; summary of the method: as §1
HL-60 = experiment: The concentration of compound required for 50% cell growth inhibition which was expressed in logarithmic form was measured on HL-60(TB) cell lines of Leukemia
Summary of the method: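 NCI 60-line screen, sulforhodamine B read-out. Lines grown in RPMI 1640 with 5% fetal bovine serum and 2 mM L-glutamine, seeded at 5000–40 000 cells/well and left 24 h before drug. Drug exposure 48 h, then TCA fixation, 0.4% (w/v) SRB staining in 1% acetic acid, solubilization in 10 mM unbuffered Tris base and absorbance reading. GI50 reported as log value.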

K562 = experiment: The concentration of compound required for 50% cell growth inhibition which was expressed in logarithmic form was measured on K-562 cell lines of Leukemia; summary of the method: as §1

CN(CCNc1ccc2ncn3c4ccccc4c(=O)c1c23)CCNc1ccc2ncn3c4ccccc4c(=O)c1c23
GI50 (CCRF-CEM): 95.5 µM
GI50 (COLO 205): 22.4 µM
GI50 (HCT-15): 27.5 µM
GI50 (HCT-116): 2.24 µM
GI50 (HCC 2998): 25.1 µM
GI50 (HT-29): 4.37 µM
GI50 (KM12): 2.69 µM
GI50 (M14): 4.07 µM
GI50 (MOLT-4): 58.9 µM
GI50 (Malme-3M): 13.2 µM
GI50 (SK-MEL-2): 27.5 µM
GI50 (SW-620): 11.2 µM
GI50 (SK-MEL-5): 5.89 µM
GI50 (SK-MEL-28): 2.82 µM
GI50 (UACC-257): 8.13 µM
GI50 (UACC-62): 21.9 µM
GI50 (RPMI-8226): 28.2 µM
GI50 (HL-60): > 100 µM
GI50 (K562): 28.2 µM

CN(CCCNc1ccc2ncn3c4ccccc4c(=O)c1c23)CCCNc1ccc2ncn3c4ccc(C(C)(C)C)cc4c(=O)c1c23
GI50 (CCRF-CEM): 6.92 µM
GI50 (COLO 205): 1.74 µM
GI50 (HCT-15): 1.78 µM
GI50 (HCT-116): 1.23 µM
GI50 (HCC 2998): 1.7 µM
GI50 (HT-29): 1.58 µM
GI50 (KM12): 1.55 µM
GI50 (M14): 2.04 µM
GI50 (MOLT-4): 3.09 µM
GI50 (Malme-3M): 1.74 µM
GI50 (SK-MEL-2): 1.58 µM
GI50 (SW-620): 1.29 µM
GI50 (SK-MEL-5): 1.7 µM
GI50 (SK-MEL-28): 1.82 µM
GI50 (UACC-257): 1.45 µM
GI50 (UACC-62): 1.91 µM
GI50 (RPMI-8226): 2.88 µM
GI50 (HL-60): 4.79 µM
GI50 (K562): 0.724 µM

CN(CCCN)CCCNc1ccc2ncn3c4ccccc4c(=O)c1c23
GI50 (CCRF-CEM): 0.347 µM
GI50 (COLO 205): 1.15 µM
GI50 (HCT-15): 3.47 µM
GI50 (HCT-116): 0.661 µM
GI50 (HCC 2998): 1.35 µM
GI50 (HT-29): 0.631 µM
GI50 (KM12): 1.07 µM
GI50 (M14): 1.78 µM
GI50 (MOLT-4): 0.355 µM
GI50 (Malme-3M): 1.62 µM
GI50 (SK-MEL-2): 1.45 µM
GI50 (SW-620): 0.631 µM
GI50 (SK-MEL-5): 1.55 µM
GI50 (SK-MEL-28): 1.55 µM
GI50 (UACC-257): 1.78 µM
GI50 (UACC-62): 1.62 µM
GI50 (RPMI-8226): 1.15 µM
GI50 (HL-60): 0.282 µM
GI50 (K562): 0.813 µM

CN(CCCNc1ccc2ncn3c4ccccc4c(=O)c1c23)CCCNc1ccc2ncn3c4ccccc4c(=O)c1c23
GI50 (CCRF-CEM): < 0.01 µM
GI50 (COLO 205): 0.501 µM
GI50 (HCT-15): 0.316 µM
GI50 (HCT-116): < 0.01 µM
GI50 (HCC 2998): 0.0933 µM
GI50 (HT-29): 0.0166 µM
GI50 (KM12): 0.295 µM
GI50 (M14): > 100 µM
GI50 (MOLT-4): < 0.01 µM
GI50 (Malme-3M): 0.776 µM
GI50 (SK-MEL-2): 13.8 µM
GI50 (SW-620): < 0.01 µM
GI50 (SK-MEL-5): 12.9 µM
GI50 (SK-MEL-28): > 100 µM
GI50 (UACC-257): > 100 µM
GI50 (UACC-62): 8.13 µM
GI50 (RPMI-8226): 0.145 µM
GI50 (HL-60): 0.0447 µM
GI50 (K562): < 0.01 µM

CN(CCCNc1ccc2ncn3c4ccccc4c(=O)c1c23)CCCNc1ccc2nnn3c4ccccc4c(=O)c1c23
GI50 (CCRF-CEM): 5.01 µM
GI50 (COLO 205): 0.372 µM
GI50 (HCT-15): 0.0479 µM
GI50 (HCT-116): < 0.01 µM
GI50 (HT-29): < 0.01 µM
GI50 (KM12): 0.0309 µM
GI50 (M14): > 100 µM
GI50 (MOLT-4): > 100 µM
GI50 (Malme-3M): 12 µM
GI50 (SK-MEL-2): 51.3 µM
GI50 (SW-620): < 0.01 µM
GI50 (SK-MEL-5): 17 µM
GI50 (SK-MEL-28): 44.7 µM
GI50 (UACC-257): > 100 µM
GI50 (UACC-62): 38 µM
GI50 (HL-60): 10.2 µM
GI50 (K562): 17.8 µM
